The text below walks through data of publication PMC3457677 (International Journal of Nanomedicine, 2012).

Each structure is given as a SMILES string. ≈ marks a conversion by molar mass, not a printed value.

The conditions of data set [1]: cited from earlier work.
For data set [2], the system named is human oral squamous cell carcinoma (Ca9-22) cell line. The experiment in a line: MTT cytotoxicity assay. The data set is classed as cell-based. Conditions: Ca9-22, 72 h, read-out: IC50 (μg/mL) on cell lines Ca9-22. The method in brief:
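Ca9-22 cells grown in DMEM with 10% FBS and 1% antibiotics at 37°C, 5% CO2. Seeded at 5 × 10^4 cells/well and grown to confluence. Free or SLN-encapsulated test compound (added solution at 40 μg/mL) applied for 72 hours. After a PBS wash, MTT (25 μg/mL) for 2 h, then DMSO. Absorbance read at 550 nm; IC50 from a four-parameter logistic fit.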
For orientation: Tetrazolium dyes change colour on reduction, which living cells bring about.

In data set [3] the test system is human breast adenocarcinoma (MDA-MB-231) cell line. The data set is described as follows: MTT cytotoxicity assay. The following applies: MDA-MB-231, 72 h, read-out: IC50 (μg/mL) on cell lines MDA-MB-231. The data set is classed as cell-based. The method in brief: (§1)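 Cells were grown in DMEM with 10% FBS and 1% antibiotics at 37°C under 5% CO2 and seeded in 96-well plates at 5 × 10^4 cells/well (A549: 5 × 10^3) until confluent. Free or SLN-encapsulated compound was added for 72 h. After a PBS wash, MTT (25 μg/mL) was given for 2 h, formazan was dissolved in DMSO and read at 550 nm. IC50 came from a four-parameter logistic fit; n = 6.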

In data set [4] the test system is human hepatocellular liver carcinoma (HepG2) cell line. The experiment in a line: MTT cytotoxicity assay. It counts as cell-based. Conditions: HepG2, 72 h, read-out: IC50 (μg/mL) on cell lines HepG2. The method in brief:
as §1

The test system of data set [5] is human breast adenocarcinoma with estrogen receptor (MCF7) cell line. The experiment in a line: MTT cytotoxicity assay. It counts as cell-based. The following applies: MCF7, 72 h, read-out: IC50 (μg/mL) on cell lines MCF7. An outline of the steps: as §1
Data set [6] has as its system human lung carcinoma (A549) cell line. The data set is described as follows: MTT cytotoxicity assay. The data set is classed as cell-based. Conditions: A549, 72 h, read-out: IC50 (μg/mL) on cell lines A549. The method in brief: as §1
Another data set is described as follows: In vitro release study. Conditions: pH 7.4 PBS containing 1% F-127. The data set is classed as physicochemical. An outline of the steps: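 Dialysis bags (MWCO 12,000–14,000 Da, pre-soaked 12 h in water) held 1 mL SLN suspension in 100 mL pH 7.4 phosphate buffer with 1% Pluronic F-127 (sink) at 37°C. At intervals, 1 mL receiver aliquots were withdrawn and replaced with fresh medium. Drug was quantified by C18 HPLC with electrochemical detection. Release percentage was fitted to kinetic models; n = 4.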

The nature of data set [7]: Biodistribution in tissues and organs after intravenous administration. The data set is classed as in vivo. The following applies: Wistar rats, 4.7 mg/kg intravenous, 30 minutes.
Data set [8] in a line: Solubility of PK-L4 in aqueous and receptor media. The data set is classed as physicochemical. Conditions: compared: pH 7.4 PBS, pH 7.4 PBS containing 1% F-68, pH 7.4 PBS containing 1% F-127.
Data set [9] can be described thus: In vivo pharmacokinetics after intravenous bolus. The following applies: male, Wistar, rat, plasma, 4.7 mg/kg. The arrangement: species or system Wistar rats. An outline of the steps:
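Fasted male Wistar rats (200–250 g) under urethane anaesthesia received a jugular vein injection of 4.7 mg/kg. The free-drug solution was in ethanol/PEG 400/tetraglycol/water. Heart blood (0.3 mL) was taken at set times, and plasma was extracted with dichloromethane using diclofenac as internal standard, then analysed by HPLC-ECD. A compartment model was fitted; AUC0–∞ by trapezoidal rule plus extrapolation, Cl = dose/AUC0–∞; n = 3.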

For data set [10] the following is noted: cited from earlier work. This is another data set of the same source.

For `COc1cc(NS(C)(=O)=O)ccc1Nc1c2ccccc2nc2ccccc12` [Amsacrine], the half-life in plasma in data set [1] is 20 to 30 min.
With `COc1cccc2c1C(=O)c1c(O)c3c(c(O)c1C2=O)C[C@@](O)(C(=O)CO)C[C@@H]3O[C@H]1C[C@H](N)[C@H](O)[C@H](C)O1` [Doxorubicin solution, reference compound], the IC50 in [2] was 0.14 µg/mL (≈ 0.258 µM); in data set [3], 0.51 µg/mL (≈ 0.938 µM); in data set [4], 0.11 µg/mL (≈ 0.202 µM); in [5], 0.43 µg/mL (≈ 0.791 µM); in data set [6], 0.4 µg/mL (≈ 0.736 µM).
As for `COc1ccc(Nc2c3ccccc3nc3occ(Cl)c23)cc1` [PK-L4, 3-Chloro-4-[(4-methoxyphenyl)amino]furo[2,3-b]quinoline], the IC50 in data set [2] turned out to be 0.04 µg/mL (≈ 0.123 µM); in [3], 2.14 µg/mL (≈ 6.59 µM); in [4], 0.04 µg/mL (≈ 0.123 µM); in data set [5], 8.47 µg/mL (≈ 26.1 µM); in [6] it was 0.11 µg/mL (≈ 0.339 µM). In addition, the “Best-fitting release kinetics model” value in “In vitro release study” is “Higuchi order”. For the same compound, the “Main sites of PK-L4 deposition in tissues” value in data set [7] is “mainly located in the spine, followed by the lungs, brain, small intestine, and heart”. Also, in data set [8], the “Solubility of PK-L4 in receptor media” value is given as “pH 7.4 PBS containing 1% F-127 exhibited the best solubility”. Further, the total exposure AUC(0-inf) (commonly the area under the concentration-time curve extrapolated to infinity) in data set [9] turned out to be 1160 ± 87 ng·h/mL. Further, in data set [9], the MRT (commonly a mean duration of stay, worked out from the concentration-time curve) stood at 1.02 ± 0.145 h. Moreover, in data set [9], the Vd (commonly the apparent volume that relates the amount in the body to the concentration in plasma or blood) was determined as 4.12 ± 0.395 L/kg. In addition, the clearance (in general, the volume of plasma or blood freed of the substance per unit of time) in [9] was 67.9 mL/min/kg. The half-life (in general, the time in which the quantity being followed falls by half) in data set [9] (half-life alpha, after intravenous bolus, rat plasma) is 4.68 ± 1.38 min. The “Solubility in water and biocompatible media” value in [10] is “water insoluble”.
